This is an account of results in article PMC3034256 (Chemistry & biology, 2011).

The test system of one assay is panel of PTPs. As to the kind of experiment: Screen against a panel of PTPs at 10 µM. It counts as biochemical. Particulars: 10 µM compound, pNPP, pH 7, 25 °C.
The test system of another assay is PP2A. Particulars: biochemical assays; cited from earlier work.
The target in a further assay is T1, Cdc14A (Homo sapiens, UniProt Q9UNH5).
T1 sequence (Q9UNH5 1-594): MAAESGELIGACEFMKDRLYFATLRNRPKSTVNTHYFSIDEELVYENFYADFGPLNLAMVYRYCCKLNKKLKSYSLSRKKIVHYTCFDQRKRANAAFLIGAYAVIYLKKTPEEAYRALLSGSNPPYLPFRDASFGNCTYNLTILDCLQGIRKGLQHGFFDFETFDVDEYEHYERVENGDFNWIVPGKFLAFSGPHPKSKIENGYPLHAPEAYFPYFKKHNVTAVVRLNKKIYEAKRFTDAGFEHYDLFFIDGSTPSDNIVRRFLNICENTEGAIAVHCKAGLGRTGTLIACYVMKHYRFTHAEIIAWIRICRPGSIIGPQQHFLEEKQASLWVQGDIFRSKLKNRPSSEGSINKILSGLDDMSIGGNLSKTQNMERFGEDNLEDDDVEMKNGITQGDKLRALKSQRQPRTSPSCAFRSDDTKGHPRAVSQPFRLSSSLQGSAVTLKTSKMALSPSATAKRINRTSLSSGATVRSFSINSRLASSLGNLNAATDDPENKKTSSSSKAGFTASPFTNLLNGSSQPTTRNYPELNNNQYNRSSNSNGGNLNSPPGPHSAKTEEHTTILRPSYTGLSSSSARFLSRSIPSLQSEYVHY
As to the kind of experiment: PTP-catalyzed pNPP hydrolysis, Cdc14A. It counts as biochemical. Put shortly: (§1)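 pNPP hydrolysis was run at 25 °C in 50 mM 3,3-dimethylglutarate, pH 7.0, 1 mM EDTA, ionic strength 0.15 M (NaCl). pNPP was fixed at each enzyme's experimentally determined Km, and reactions were started with enzyme. They were quenched with NaOH and corrected with no-enzyme controls. p-Nitrophenol was read at 405 nm. IC50 was fitted from AI/A0 = IC50/(IC50+[I]).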

For the next assay, the target named is SHP1 (Homo sapiens, UniProt P29350). As to the kind of experiment: PTP-catalyzed pNPP hydrolysis, SHP1. It counts as biochemical. Put shortly:
as §1

In another assay the target is T2, CD45 (Homo sapiens, UniProt P08575).
T2 sequence (P08575 26-1306): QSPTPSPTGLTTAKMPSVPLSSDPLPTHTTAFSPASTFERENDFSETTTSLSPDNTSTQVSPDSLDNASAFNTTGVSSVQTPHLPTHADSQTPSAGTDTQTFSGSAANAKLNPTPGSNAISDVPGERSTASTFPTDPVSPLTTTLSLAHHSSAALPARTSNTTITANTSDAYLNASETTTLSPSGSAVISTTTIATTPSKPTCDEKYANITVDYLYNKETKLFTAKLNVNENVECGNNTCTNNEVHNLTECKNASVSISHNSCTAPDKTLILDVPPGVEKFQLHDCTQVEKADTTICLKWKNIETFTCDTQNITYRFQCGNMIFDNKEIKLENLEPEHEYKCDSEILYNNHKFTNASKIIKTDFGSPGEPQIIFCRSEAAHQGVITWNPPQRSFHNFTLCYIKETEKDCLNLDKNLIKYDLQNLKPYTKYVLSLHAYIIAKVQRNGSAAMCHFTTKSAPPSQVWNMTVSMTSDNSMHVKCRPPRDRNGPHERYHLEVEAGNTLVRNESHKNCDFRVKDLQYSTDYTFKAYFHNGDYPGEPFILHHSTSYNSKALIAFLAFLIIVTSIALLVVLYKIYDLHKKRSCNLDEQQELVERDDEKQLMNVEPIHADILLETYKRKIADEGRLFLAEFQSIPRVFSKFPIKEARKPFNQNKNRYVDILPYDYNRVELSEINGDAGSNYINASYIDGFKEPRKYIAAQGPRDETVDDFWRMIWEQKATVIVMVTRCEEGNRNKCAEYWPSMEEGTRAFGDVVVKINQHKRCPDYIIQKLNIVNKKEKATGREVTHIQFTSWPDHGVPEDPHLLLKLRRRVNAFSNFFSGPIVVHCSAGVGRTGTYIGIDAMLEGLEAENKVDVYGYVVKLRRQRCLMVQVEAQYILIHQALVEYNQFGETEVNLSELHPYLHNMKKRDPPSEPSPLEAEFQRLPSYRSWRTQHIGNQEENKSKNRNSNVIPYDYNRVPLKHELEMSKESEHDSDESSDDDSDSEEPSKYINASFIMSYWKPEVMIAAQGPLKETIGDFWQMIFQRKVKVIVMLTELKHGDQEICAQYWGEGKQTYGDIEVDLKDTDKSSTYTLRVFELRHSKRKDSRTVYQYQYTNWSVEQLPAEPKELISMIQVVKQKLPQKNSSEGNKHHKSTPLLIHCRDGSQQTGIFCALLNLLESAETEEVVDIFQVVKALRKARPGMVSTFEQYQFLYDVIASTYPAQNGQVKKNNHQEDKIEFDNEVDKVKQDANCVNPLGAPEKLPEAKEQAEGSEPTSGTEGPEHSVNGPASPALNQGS
As to the kind of experiment: PTP-catalyzed pNPP hydrolysis, CD45. It counts as biochemical. Put shortly: as §1

For assay [1], the system named is SHP2/E76K-expressing hematopoietic progenitors. It is filed as cell-based. Particulars: 2 µM for 24 hours, GM-CSF 1 ng/mL, [3H] thymidine. Put shortly:
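Transduced, EGFP-sorted bone marrow low-density mononuclear cells (empty vector, wild-type SHP2 or SHP2/E76K) were serum- and growth factor-starved for 6 h. They were then cultured in complete medium with GM-CSF 1 ng/mL, with DMSO or 2 µM test compound, for 24 h. Cells were pulsed with [3H]thymidine to measure proliferation. Two independent experiments, cultures in triplicate.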

The test system of another assay is PP1. The following applies: biochemical assays; cited from earlier work.
In assay [2] the test system is transduced bone marrow LDMNCs (MIEG3, wild-type SHP2, SHP2/E76K). As to the kind of experiment: Methylcellulose colony assay, GM-CSF-stimulated monocytic differentiation. Particulars: 2 µM, GM-CSF 1 ng/mL, 7 days, all cell types. It counts as cell-based. The method, boiled down: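 Transduced, EGFP-sorted bone marrow low-density mononuclear cells were plated at 8000 cells/mL in 0.9% methylcellulose medium (IMDM, 2 mM glutamine, 80 µM β-mercaptoethanol, 30% FBS) with GM-CSF 1 ng/mL, ± 2 µM test compound. Cultures were kept at 37 °C, 5% CO2 for 7 days. Total colonies and CFU-GM vs CFU-M morphology were scored by light microscopy; n=2.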

A further assay concerns the target PTPα (Homo sapiens, UniProt P18433). As to the kind of experiment: PTP-catalyzed pNPP hydrolysis, PTPα. It counts as biochemical. The method, boiled down:
as §1

Structures are written as SMILES.

Chain of SHP1 (P29350 whole entry): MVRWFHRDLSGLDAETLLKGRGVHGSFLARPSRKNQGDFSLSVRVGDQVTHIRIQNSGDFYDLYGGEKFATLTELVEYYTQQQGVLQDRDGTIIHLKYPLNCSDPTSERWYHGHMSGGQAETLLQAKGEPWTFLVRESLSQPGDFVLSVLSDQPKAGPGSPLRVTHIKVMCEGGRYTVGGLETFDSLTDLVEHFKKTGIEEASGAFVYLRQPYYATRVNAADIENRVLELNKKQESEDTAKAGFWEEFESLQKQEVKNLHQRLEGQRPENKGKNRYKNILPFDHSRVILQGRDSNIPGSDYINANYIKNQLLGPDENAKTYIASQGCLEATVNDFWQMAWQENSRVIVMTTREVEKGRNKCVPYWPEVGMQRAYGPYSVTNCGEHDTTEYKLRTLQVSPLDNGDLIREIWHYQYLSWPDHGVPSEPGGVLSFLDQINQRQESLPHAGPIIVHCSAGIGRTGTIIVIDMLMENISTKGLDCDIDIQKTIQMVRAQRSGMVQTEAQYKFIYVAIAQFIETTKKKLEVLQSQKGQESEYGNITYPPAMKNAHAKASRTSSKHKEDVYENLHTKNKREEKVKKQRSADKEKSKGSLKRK
Chain of PTPα (P18433 20-802): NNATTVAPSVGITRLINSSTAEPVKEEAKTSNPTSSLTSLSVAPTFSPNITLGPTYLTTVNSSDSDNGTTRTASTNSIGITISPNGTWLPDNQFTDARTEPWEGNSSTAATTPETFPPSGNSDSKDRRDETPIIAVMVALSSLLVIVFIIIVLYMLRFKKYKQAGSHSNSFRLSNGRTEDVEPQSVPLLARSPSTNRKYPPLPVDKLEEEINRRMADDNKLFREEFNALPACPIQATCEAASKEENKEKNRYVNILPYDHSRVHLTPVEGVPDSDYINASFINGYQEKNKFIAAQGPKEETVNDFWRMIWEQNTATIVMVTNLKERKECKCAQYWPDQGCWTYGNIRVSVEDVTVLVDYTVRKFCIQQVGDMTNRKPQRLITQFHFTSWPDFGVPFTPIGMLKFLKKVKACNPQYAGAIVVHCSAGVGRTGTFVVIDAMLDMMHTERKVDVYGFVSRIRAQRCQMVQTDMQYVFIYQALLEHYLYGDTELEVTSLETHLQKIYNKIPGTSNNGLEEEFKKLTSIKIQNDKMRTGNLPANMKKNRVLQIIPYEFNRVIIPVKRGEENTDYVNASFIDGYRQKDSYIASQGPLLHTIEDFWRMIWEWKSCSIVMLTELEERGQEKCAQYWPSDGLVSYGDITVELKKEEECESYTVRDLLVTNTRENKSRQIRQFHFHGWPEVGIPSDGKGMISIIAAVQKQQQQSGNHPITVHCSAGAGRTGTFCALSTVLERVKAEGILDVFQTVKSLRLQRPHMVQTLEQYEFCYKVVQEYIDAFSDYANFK

The term IC50 denotes the concentration that inhibits the measured activity by half. In the case of `C=C/C(=C/C(=O)C[C@H](C)C[C@@H](C)CC[C@H](O)[C@H](C)C(=O)C[C@@H](O)[C@H](C)[C@@H](C)OC(=O)C[C@@H](O)C1=C(C)C(=O)OC1=O)CC` [TTN, tautomycetin], the “inhibition of the rest of the PTP panel (other than SHP2)” value in the assay with panel of PTPs was under 30%. In the assay on PP2A, the “inhibition of PP2A” value is listed as “low nM range”. The half-maximal inhibitory concentration (IC50) is over 50 µM against Cdc14A, 14.6 ± 1.1 µM at SHP1, over 50 µM on CD45 and over 50 µM against PTPα. Further, the “effect on proliferation of SHP2/E76K-expressing progenitors” value in assay [1] is reported as “effectively reduced”. The “inhibition of PP1” value in the assay with PP1 is on record as “low nM range”. Also, the “effect on development of CFU-M” value in assay [2] is recorded as “reduced in all cells types”.
